# From ChEMBL document CHEMBL1121923, “N2- and C-7 substituted actinomycin D analogues: synthesis, DNA-binding affinity, and biochemical and biological properties. Structure-activity relationship” (J Med Chem, 1981)
# How the values were obtained:
# [1] = system: P388; assay: Median survival time of the P388 cells implanted CDF1 male mice in vivo; assay type: functional
# Method in brief: (§1)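 CDF1 male mice, groups of seven, given 10^6 P388 cells ip on day 0; drug ip in 5% DMSO–saline on days 1, 5 and 9; controls received vehicle; range of doses tested, optimal nontoxic dose listed; median survival time; %ILS = (treated − control)/control × 100; average of two or more experiments.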
# [2] = system: P388; assay: Concentration required for 50% inhibition of incorporation of labeled uridine by P388 cells for the synthesis of RNA (in vitro); e indicates values are high and variable; assay type: functional, cell-based; conditions: Mus musculus
# [3] = system: P388; assay: Concentration required for 50% inhibition of incorporation of labeled thymidine by p388 cells for synthesis of DNA (in vitro); e indicates values are high and variable; assay type: functional, cell-based; conditions: Mus musculus
# [4] = system: P388; assay: Optimal dose for antitumor activity was measured in P388 cells of CDF1 male mice in vivo; assay type: functional; conditions: Mus musculus; method in brief: as §1
# [5] = system: Calf thymus DNA; assay: Apparent number of binding sites per base pairs in DNA; Not measurable; assay type: nucleic-acid assay; conditions: Bos taurus
# Method in brief: (§2)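 Calf thymus DNA; spectral titration; binding isotherms in 0.01 M phosphate buffer, pH 7.0, 20 °C; Kapp (per base pair) and Bapp (drug binding sites per base pair) taken from Scatchard plot.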
# [6] = system: Calf thymus DNA; assay: Apparent binding constant against calf thymus DNA-drug complex; Not measurable; assay type: nucleic-acid assay; conditions: Bos taurus; method in brief: as §2
# [7] = system: CCRF-CEM; assay: In vitro antitumor activity against human lymphoblastic leukemia cells.; assay type: functional; conditions: for IC50: read-out: ID50 (the source's name)
# Method in brief: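 Human lymphoblastic leukemia CCRF-CEM cells grown in suspension culture; growth inhibition in vitro; ID50 (ng/mL) reported as the 50% inhibitory dose.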
# [8] = system: P388; assay: Percent of increased life span of P388 cells implanted CDF1 male mice; assay type: functional; method in brief: as §1
# [9] = system: P388; assay: Concentration required for 50% inhibition of incorporation of labeled uridine by P388 cells for the synthesis of RNA (in vitro); Not determined because of lack of DNA binding; assay type: functional, cell-based; conditions: Mus musculus
# [10] = system: P388; assay: Concentration required for 50% inhibition of incorporation of labeled thymidine by p388 cells for synthesis of DNA (in vitro); Not determined because of lack of DNA binding; assay type: functional, cell-based; conditions: Mus musculus
# [11] = system: P388; assay: Optimal dose for antitumor activity was measured in P388 cells of CDF1 male mice in vivo; Highest dose tested; assay type: functional, Mus musculus; method in brief: as §1
# [12] = system: P388; assay: Concentration required for 50% inhibition of incorporation of labeled thymidine by p388 cells for synthesis of DNA (in vitro); assay type: functional; conditions: Mus musculus, read-out: ED50 (the source's name)
# [13] = system: P388; assay: Concentration required for 50% inhibition of incorporation of labeled uridine by P388 cells for the synthesis of RNA (in vitro); assay type: functional; conditions: Mus musculus, read-out: ED50 (the source's name)
# [14] = system: Calf thymus DNA; assay: Apparent binding constant calf thymus DNA-drug complex; assay type: nucleic-acid assay; conditions: Bos taurus; method in brief: as §2
Structure (SMILES),ED50 [2],ED50 [3],Bapp [5],K app [6],MST [1] [days],Highest dose tested [11] [mg/kg],IC50 [7] [mg/L],ILS [8] [%],other results
Cc1c2oc3c(C)c(OC(=O)Cc4ccc(Cl)c(Cl)c4)cc(C(=O)N[C@@H]4C(=O)N[C@H](C(C)C)C(=O)N5CCC[C@@H]5C(=O)N(C)CC(=O)N(C)[C@@H](C(C)C)C(=O)O[C@@H]4C)c3nc-2c(C(=O)N[C@H]2C(=O)N[C@@H](C(C)C)C(=O)N3CCC[C@H]3C(=O)N(C)CC(=O)N(C)[C@H](C(C)C)C(=O)O[C@H]2C)c(N)c1=O,High and variable values,High and variable values,Not measurable,Not measurable,–,–,–,–,MST ([1]; Mus musculus): 21 days; Optimal dose [4]: 0.5 mg/kg; ID50 [7]: 0.65 mg/L; ILS ([8]; Mus musculus): 100%
CCCCCCCOc1cc(C(=O)N[C@@H]2C(=O)N[C@H](C(C)C)C(=O)N3CCC[C@@H]3C(=O)N(C)CC(=O)N(C)[C@@H](C(C)C)C(=O)O[C@@H]2C)c2nc3c(C(=O)N[C@H]4C(=O)N[C@@H](C(C)C)C(=O)N5CCC[C@H]5C(=O)N(C)CC(=O)N(C)[C@H](C(C)C)C(=O)O[C@H]4C)c(N)c(=O)c(C)c-3oc2c1C,High and variable values,High and variable values,Not measurable,Not measurable,–,–,–,–,–
CCCCCNc1c(C(=O)N[C@H]2C(=O)N[C@@H](C(C)C)C(=O)N3CCC[C@H]3C(=O)N(C)CC(=O)N(C)[C@H](C(C)C)C(=O)O[C@H]2C)c2nc3c(C(=O)N[C@@H]4C(=O)N[C@H](C(C)C)C(=O)N5CCC[C@@H]5C(=O)N(C)CC(=O)N(C)[C@@H](C(C)C)C(=O)O[C@@H]4C)ccc(C)c3oc-2c(C)c1=O,–,–,–,–,–,–,–,–,ED50 [9]: Not measurable; ED50 [10]: Not measurable
Cc1c2oc3c(C)c(OC(=O)c4ccccc4)cc(C(=O)N[C@@H]4C(=O)N[C@H](C(C)C)C(=O)N5CCC[C@@H]5C(=O)N(C)CC(=O)N(C)[C@@H](C(C)C)C(=O)O[C@@H]4C)c3nc-2c(C(=O)N[C@H]2C(=O)N[C@@H](C(C)C)C(=O)N3CCC[C@H]3C(=O)N(C)CC(=O)N(C)[C@H](C(C)C)C(=O)O[C@H]2C)c(N)c1=O,High and variable values,High and variable values,Not measurable,Not measurable,–,–,–,–,–
Cc1c2oc3c(C)c(OC(=O)c4ccc5ccccc5c4)cc(C(=O)N[C@@H]4C(=O)N[C@H](C(C)C)C(=O)N5CCC[C@@H]5C(=O)N(C)CC(=O)N(C)[C@@H](C(C)C)C(=O)O[C@@H]4C)c3nc-2c(C(=O)N[C@H]2C(=O)N[C@@H](C(C)C)C(=O)N3CCC[C@H]3C(=O)N(C)CC(=O)N(C)[C@H](C(C)C)C(=O)O[C@H]2C)c(N)c1=O,High and variable values,High and variable values,Not measurable,Not measurable,–,–,–,–,–
CCCCCNc1c(C(=O)N[C@@H]2C(=O)N[C@H](C(C)C)C(=O)N3CCC[C@H]3C(=O)N(C)CC(=O)N(C)[C@@H](C(C)C)C(=O)O[C@@H]2C)c2nc3c(C(=O)N[C@@H]4C(=O)N[C@H](C(C)C)C(=O)N5CCC[C@H]5C(=O)N(C)CC(=O)N(C)[C@@H](C(C)C)C(=O)O[C@@H]4C)ccc(C)c3oc-2c(C)c1=O,–,–,–,–,13,1.15,1.6,18,–
Cc1c2oc3c(C)ccc(C(=O)N[C@@H]4C(=O)N[C@H](C(C)C)C(=O)N5CCC[C@H]5C(=O)N(C)CC(=O)N(C)[C@@H](C(C)C)C(=O)O[C@@H]4C)c3nc-2c(C(=O)N[C@@H]2C(=O)N[C@H](C(C)C)C(=O)N3CCC[C@H]3C(=O)N(C)CC(=O)N(C)[C@@H](C(C)C)C(=O)O[C@@H]2C)c(NCCCCN)c1=O,–,–,–,–,23,1.8,0.6,109,EC50 [12]: 3.3 µM; EC50 [13]: 0.346 µM
Cc1c2oc3c(C)c(OC(=O)C45CC6CC(CC(C6)C4)C5)cc(C(=O)N[C@@H]4C(=O)N[C@H](C(C)C)C(=O)N5CCC[C@@H]5C(=O)N(C)CC(=O)N(C)[C@@H](C(C)C)C(=O)O[C@@H]4C)c3nc-2c(C(=O)N[C@H]2C(=O)N[C@@H](C(C)C)C(=O)N3CCC[C@H]3C(=O)N(C)CC(=O)N(C)[C@H](C(C)C)C(=O)O[C@H]2C)c(N)c1=O,–,–,Not measurable,Not measurable,–,–,–,–,–
CCCCCCOc1cc(C(=O)N[C@@H]2C(=O)N[C@H](C(C)C)C(=O)N3CCC[C@H]3C(=O)N(C)CC(=O)N(C)[C@@H](C(C)C)C(=O)O[C@@H]2C)c2nc3c(C(=O)N[C@@H]4C(=O)N[C@H](C(C)C)C(=O)N5CCC[C@H]5C(=O)N(C)CC(=O)N(C)[C@@H](C(C)C)C(=O)O[C@@H]4C)c(N)c(=O)c(C)c-3oc2c1C,–,–,–,–,13,0.9,2.5,24,–
CCCCCCOc1cc(C(=O)N[C@@H]2C(=O)N[C@H](C(C)C)C(=O)N3CCC[C@@H]3C(=O)N(C)CC(=O)N(C)[C@@H](C(C)C)C(=O)O[C@@H]2C)c2nc3c(C(=O)N[C@H]4C(=O)N[C@@H](C(C)C)C(=O)N5CCC[C@H]5C(=O)N(C)CC(=O)N(C)[C@H](C(C)C)C(=O)O[C@H]4C)c(N)c(=O)c(C)c-3oc2c1C,High and variable values,High and variable values,Not measurable,Not measurable,–,–,–,–,–
CCCCCCNc1c(C(=O)N[C@@H]2C(=O)N[C@H](C(C)C)C(=O)N3CCC[C@H]3C(=O)N(C)CC(=O)N(C)[C@@H](C(C)C)C(=O)O[C@@H]2C)c2nc3c(C(=O)N[C@@H]4C(=O)N[C@H](C(C)C)C(=O)N5CCC[C@H]5C(=O)N(C)CC(=O)N(C)[C@@H](C(C)C)C(=O)O[C@@H]4C)ccc(C)c3oc-2c(C)c1=O,–,–,–,–,11,1.2,3,0,–
Cc1c2oc3c(C)ccc(C(=O)N[C@@H]4C(=O)N[C@H](C(C)C)C(=O)N5CCC[C@H]5C(=O)N(C)CC(=O)N(C)[C@@H](C(C)C)C(=O)O[C@@H]4C)c3nc-2c(C(=O)N[C@@H]2C(=O)N[C@H](C(C)C)C(=O)N3CCC[C@H]3C(=O)N(C)CC(=O)N(C)[C@@H](C(C)C)C(=O)O[C@@H]2C)c(NCCCCCN)c1=O,–,–,–,–,18,1.8,0.85,64,EC50 [12]: > 4.6 µM; EC50 [13]: 0.46 µM
Cc1c2oc3c(C)c(OCc4ccc(Cl)c(Cl)c4)cc(C(=O)N[C@@H]4C(=O)N[C@H](C(C)C)C(=O)N5CCC[C@@H]5C(=O)N(C)CC(=O)N(C)[C@@H](C(C)C)C(=O)O[C@@H]4C)c3nc-2c(C(=O)N[C@H]2C(=O)N[C@@H](C(C)C)C(=O)N3CCC[C@H]3C(=O)N(C)CC(=O)N(C)[C@H](C(C)C)C(=O)O[C@H]2C)c(N)c1=O,High and variable values,High and variable values,Not measurable,–,–,–,–,–,K app [14]: 10000 M⁻¹
Cc1c2oc3c(C)c(OCc4ccc(Cl)cc4)cc(C(=O)N[C@@H]4C(=O)N[C@H](C(C)C)C(=O)N5CCC[C@@H]5C(=O)N(C)CC(=O)N(C)[C@@H](C(C)C)C(=O)O[C@@H]4C)c3nc-2c(C(=O)N[C@H]2C(=O)N[C@@H](C(C)C)C(=O)N3CCC[C@H]3C(=O)N(C)CC(=O)N(C)[C@H](C(C)C)C(=O)O[C@H]2C)c(N)c1=O,High and variable values,High and variable values,Not measurable,–,–,–,–,–,K app [14]: 100000 M⁻¹
CCCCCCCOc1cc(C(=O)N[C@@H]2C(=O)N[C@H](C(C)C)C(=O)N3CCC[C@H]3C(=O)N(C)CC(=O)N(C)[C@@H](C(C)C)C(=O)O[C@@H]2C)c2nc3c(C(=O)N[C@@H]4C(=O)N[C@H](C(C)C)C(=O)N5CCC[C@H]5C(=O)N(C)CC(=O)N(C)[C@@H](C(C)C)C(=O)O[C@@H]4C)c(N)c(=O)c(C)c-3oc2c1C,–,–,–,–,13,0.9,3,24,–
CCCCCCCCCNc1c(C(=O)N[C@@H]2C(=O)N[C@H](C(C)C)C(=O)N3CCC[C@H]3C(=O)N(C)CC(=O)N(C)[C@@H](C(C)C)C(=O)O[C@@H]2C)c2nc3c(C(=O)N[C@@H]4C(=O)N[C@H](C(C)C)C(=O)N5CCC[C@H]5C(=O)N(C)CC(=O)N(C)[C@@H](C(C)C)C(=O)O[C@@H]4C)ccc(C)c3oc-2c(C)c1=O,–,–,–,–,10,1.8,11,–,–
CCCCCCCCCCCNc1c(C(=O)N[C@@H]2C(=O)N[C@H](C(C)C)C(=O)N3CCC[C@H]3C(=O)N(C)CC(=O)N(C)[C@@H](C(C)C)C(=O)O[C@@H]2C)c2nc3c(C(=O)N[C@@H]4C(=O)N[C@H](C(C)C)C(=O)N5CCC[C@H]5C(=O)N(C)CC(=O)N(C)[C@@H](C(C)C)C(=O)O[C@@H]4C)ccc(C)c3oc-2c(C)c1=O,–,–,–,–,10,1.15,> 15,–,–
Cc1c2oc3c(C)c(OCc4ccc([N+](=O)[O-])cc4)cc(C(=O)N[C@@H]4C(=O)N[C@H](C(C)C)C(=O)N5CCC[C@@H]5C(=O)N(C)CC(=O)N(C)[C@@H](C(C)C)C(=O)O[C@@H]4C)c3nc-2c(C(=O)N[C@H]2C(=O)N[C@@H](C(C)C)C(=O)N3CCC[C@H]3C(=O)N(C)CC(=O)N(C)[C@H](C(C)C)C(=O)O[C@H]2C)c(N)c1=O,High and variable values,High and variable values,Not measurable,–,–,–,–,–,K app [14]: 100000 M⁻¹
